Here are results for one compound from ChEMBL document CHEMBL1128543, “Computer-aided design and synthesis of 5-substituted tryptamines and their pharmacology at the 5-HT1D receptor: discovery of compounds with potential anti-migraine properties” (J Med Chem, 1995).

For assay [1], the species on record is Oryctolagus cuniculus. The assay can be described thus: Binding affinity against 5-hydroxytryptamine 1 receptor using rabbit saphenous vein assay. It counts as tissue-based. An outline of the steps:
(§1)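 Male New Zealand White rabbit saphenous vein rings (4–5 mm) in Krebs–Henseleit at 37 °C, pH 7.4, gassed with 95% O₂:5% CO₂, under 2 g passive force. Tissues got 30 min pargyline (500 μM) and phenoxybenzamine (0.3 μM), then were washed and checked with 1 μM 5-HT. A cumulative 5-HT curve was followed 60 min later by a test agonist curve. Potency is p[A₅₀]; α is test max/5-HT max; n ≥ 3.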

The species entered for assay [2] is Oryctolagus cuniculus. The assay can be described thus: Binding affinity against 5-hydroxytryptamine 1D receptor using rabbit saphenous vein assay. Type of assay: tissue-based. An outline of the steps: as §1
Assay [3] addresses 5-hydroxytryptamine receptor 1B (Homo sapiens, UniProt P28222). As to the kind of experiment: Binding affinity against 5-hydroxytryptamine 1D receptor beta using rabbit saphenous vein assay. It counts as tissue-based. In a few lines: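 Saphenous vein rings (4–5 mm) from male New Zealand White rabbits, in Krebs–Henseleit buffer at 37 °C, pH 7.4, gassed 95% O2/5% CO2, 2 g passive force. Pretreated with pargyline (500 μM) and phenoxybenzamine (0.3 μM) for 30 min, then washed. A cumulative 5-HT curve was followed after 60 min by a curve to the test agonist. p[A50] and α relative to 5-HT maximum were derived; mean of n ≥ 3.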

In assay [4] the target is 5-hydroxytryptamine receptor 1D (Homo sapiens) (UniProt P28221). The assay can be described thus: The compound was tested for intrinsic activity against 5-HT1D receptor. The note with it: Oryctolagus cuniculus. In a few lines: (§2)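 Rabbit saphenous vein rings (male New Zealand White; 4–5 mm) mounted on tungsten wires in Krebs–Henseleit buffer, pH 7.4, 37 °C, gassed with 95% O2/5% CO2, at 2 g passive force. Pretreated for 30 min with pargyline (500 μM) and phenoxybenzamine (0.3 μM), then washed. Cumulative 5-HT curve, then after 60 min a test agonist curve. Potency is p[A50]; α is test maximum/5-HT maximum; n ≥ 3.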

For assay [5] the target is unchanged. The assay can be described thus: The compound was tested for binding affinity against 5-HT1D receptor. The note with it: Oryctolagus cuniculus. In a few lines: as §2
In assay [6] the target is Serotonin 3 (5-HT3) receptor (Homo sapiens) (UniProt P46098+A5X5Y0+O95264+Q70Z44+Q8WXA8). As to the kind of experiment: Binding affinity against 5-hydroxytryptamine 3 receptor […]. Type of assay: cell-based. The note with it: Oryctolagus cuniculus.
Assay [7] deals with Adrenergic receptor alpha-1 (Homo sapiens) (UniProt P35348+P25100+P35368). The assay can be described thus: Binding affinity against Alpha-1 adrenergic receptor using rabbit saphenous vein assay. It counts as tissue-based. The note with it: Oryctolagus cuniculus, target entry is the homologue from another species.
Assay [8] deals with Beta-2 adrenergic receptor (Canis lupus familiaris) (UniProt P54833). As to the kind of experiment: Binding affinity towards Beta adrenergic receptor.
Assay [9] deals with D(2) dopamine receptor (Homo sapiens) (UniProt P14416). The assay can be described thus: Binding affinity against Dopamine receptor D2 using rabbit saphenous vein assay. Type of assay: tissue-based. The note with it: Oryctolagus cuniculus, target entry is the homologue from another species.
For a further assay, the target named is D(1A) dopamine receptor (Rattus norvegicus, UniProt P18901). As to the kind of experiment: Binding affinity against dopamine receptor D1 in rat striatum using [3H]SCH-23390 as radioligand. It counts as tissue-based. An outline of the steps:
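Displacement of [³H]SCH23390 (0.3 nM, about K_D) from rat striatum homogenate, with test compounds run in duplicate over a wide range. Incubation was 30 min at 27 °C in 50 mM Tris-HCl with 5 mM CaCl₂, 0.1% w/v ascorbate and 10 mM pargyline. Assays were filtered and washed with ice-cold buffer, and bound label was counted by scintillation. Results are pK_i or pIC₅₀, n ≥ 3.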

Assay [10] deals with D(1A) dopamine receptor (Homo sapiens) (UniProt P21728). The assay can be described thus: Binding affinity was evaluated by Dopamine receptor D1 agonism in the calf striatum by displacing SCH 23390. It counts as tissue-based. The note with it: Oryctolagus cuniculus.
The target of a further assay is D(2) dopamine receptor (Rattus norvegicus, UniProt P61169). As to the kind of experiment: Binding affinity against Dopamine receptor D2 in rat striatum using [3H]-spiperone as radioligand. It counts as tissue-based. In a few lines: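 Incubation was 30 min at 27 °C in Tris-HCl 50 mM/CaCl₂ 5 mM/0.1% ascorbate/10 mM pargyline buffer. Bound and free label were separated by filtration and counted by liquid scintillation. pK_i or pIC₅₀ is the mean of n ≥ 3.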

Assay [11] concerns the target Histamine H1 receptor (Homo sapiens) (UniProt P35367). As to the kind of experiment: Binding affinity against H1 receptor using rabbit saphenous vein assay. Type of assay: tissue-based. The note with it: Oryctolagus cuniculus, target entry is the homologue from another species.
The target in assay [12] is Histamine H2 receptor (Homo sapiens) (UniProt P25021). As to the kind of experiment: Binding affinity against H2 receptor using rabbit saphenous vein assay. It counts as tissue-based. The note with it: Oryctolagus cuniculus, target entry is the homologue from another species.
The target in assay [13] is T1, Muscarinic acetylcholine receptor M2 (Homo sapiens) (UniProt P08172).
T1 sequence (whole entry): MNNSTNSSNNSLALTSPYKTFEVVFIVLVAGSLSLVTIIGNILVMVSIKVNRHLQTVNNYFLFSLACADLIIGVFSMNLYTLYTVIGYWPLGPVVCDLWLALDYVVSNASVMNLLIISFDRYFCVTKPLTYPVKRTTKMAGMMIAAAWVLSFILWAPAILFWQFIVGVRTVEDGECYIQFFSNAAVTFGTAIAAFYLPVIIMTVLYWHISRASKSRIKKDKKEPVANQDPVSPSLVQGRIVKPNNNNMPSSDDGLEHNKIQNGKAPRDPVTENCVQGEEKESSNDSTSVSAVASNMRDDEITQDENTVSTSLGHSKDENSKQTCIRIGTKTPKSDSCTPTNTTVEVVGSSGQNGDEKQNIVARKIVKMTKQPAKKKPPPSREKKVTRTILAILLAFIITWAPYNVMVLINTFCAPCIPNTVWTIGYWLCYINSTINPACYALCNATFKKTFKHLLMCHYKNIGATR
The assay can be described thus: Binding affinity against Muscarinic acetylcholine receptor M2 using rabbit saphenous vein assay. The note with it: Oryctolagus cuniculus, target entry is the homologue from another species. It counts as tissue-based.

Assay [14] deals with Muscarinic acetylcholine receptor M3 (Homo sapiens) (UniProt P20309). As to the kind of experiment: Binding affinity against Muscarinic acetylcholine receptor M3 using rabbit saphenous vein assay. It counts as tissue-based. The note with it: Oryctolagus cuniculus, target entry is the homologue from another species.
The target in assay [15] is 5-hydroxytryptamine receptor 2A (Homo sapiens) (UniProt P28223). The note with it: Oryctolagus cuniculus.
The target in assay [16] is Adrenergic receptor alpha-2 (Homo sapiens) (UniProt P08913+P18825+P18089). The note with it: Oryctolagus cuniculus; Saphenous vein.

Sequence of 5-hydroxytryptamine receptor 1D (Homo sapiens) (P28221 whole entry): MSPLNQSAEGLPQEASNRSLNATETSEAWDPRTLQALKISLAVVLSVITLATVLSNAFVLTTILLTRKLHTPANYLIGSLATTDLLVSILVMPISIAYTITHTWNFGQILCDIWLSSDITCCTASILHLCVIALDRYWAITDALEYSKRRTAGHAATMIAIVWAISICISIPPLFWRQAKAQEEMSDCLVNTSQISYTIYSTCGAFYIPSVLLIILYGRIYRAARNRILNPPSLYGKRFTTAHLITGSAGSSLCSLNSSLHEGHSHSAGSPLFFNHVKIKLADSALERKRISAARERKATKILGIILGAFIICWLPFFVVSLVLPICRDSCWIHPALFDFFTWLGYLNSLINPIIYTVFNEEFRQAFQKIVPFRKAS
Sequence of D(1A) dopamine receptor (Homo sapiens) (P21728 whole entry): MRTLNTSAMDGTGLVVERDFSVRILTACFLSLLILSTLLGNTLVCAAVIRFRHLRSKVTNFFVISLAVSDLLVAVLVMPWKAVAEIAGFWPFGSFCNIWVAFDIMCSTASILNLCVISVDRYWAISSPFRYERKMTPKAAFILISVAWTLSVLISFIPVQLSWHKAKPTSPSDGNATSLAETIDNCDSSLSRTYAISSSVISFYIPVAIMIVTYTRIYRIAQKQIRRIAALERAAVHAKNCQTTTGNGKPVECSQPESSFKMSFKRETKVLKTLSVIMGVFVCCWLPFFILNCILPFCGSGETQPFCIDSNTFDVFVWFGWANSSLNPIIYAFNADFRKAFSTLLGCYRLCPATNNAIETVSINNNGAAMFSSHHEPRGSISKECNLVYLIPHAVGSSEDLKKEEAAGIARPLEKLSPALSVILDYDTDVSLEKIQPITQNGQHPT
Sequence of D(2) dopamine receptor (Homo sapiens) (P14416 whole entry): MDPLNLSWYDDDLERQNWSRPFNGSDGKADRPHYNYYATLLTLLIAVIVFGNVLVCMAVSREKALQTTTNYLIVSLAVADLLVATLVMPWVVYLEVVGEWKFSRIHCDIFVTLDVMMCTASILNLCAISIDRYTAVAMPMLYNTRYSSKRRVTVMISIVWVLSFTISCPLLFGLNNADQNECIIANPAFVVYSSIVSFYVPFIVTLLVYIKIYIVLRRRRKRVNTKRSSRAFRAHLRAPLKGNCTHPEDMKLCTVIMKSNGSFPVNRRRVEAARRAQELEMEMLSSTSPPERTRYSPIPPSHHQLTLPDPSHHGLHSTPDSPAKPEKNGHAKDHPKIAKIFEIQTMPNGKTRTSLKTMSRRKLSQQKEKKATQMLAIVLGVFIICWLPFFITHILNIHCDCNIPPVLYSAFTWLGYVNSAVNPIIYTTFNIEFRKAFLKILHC
Sequence of Beta-2 adrenergic receptor (Canis lupus familiaris) (P54833 whole entry, looked up): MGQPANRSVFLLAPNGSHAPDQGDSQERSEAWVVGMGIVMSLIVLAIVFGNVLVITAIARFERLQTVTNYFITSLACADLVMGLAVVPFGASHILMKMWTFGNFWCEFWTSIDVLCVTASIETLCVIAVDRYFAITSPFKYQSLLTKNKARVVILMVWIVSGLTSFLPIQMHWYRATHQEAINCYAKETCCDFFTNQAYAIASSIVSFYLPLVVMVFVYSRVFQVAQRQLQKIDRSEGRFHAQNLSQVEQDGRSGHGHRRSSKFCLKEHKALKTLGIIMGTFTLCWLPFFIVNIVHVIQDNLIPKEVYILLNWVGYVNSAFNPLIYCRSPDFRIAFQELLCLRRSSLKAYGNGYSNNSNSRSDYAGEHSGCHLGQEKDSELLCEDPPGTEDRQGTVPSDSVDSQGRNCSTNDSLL
Sequence of 5-hydroxytryptamine receptor 1B (P28222 whole entry): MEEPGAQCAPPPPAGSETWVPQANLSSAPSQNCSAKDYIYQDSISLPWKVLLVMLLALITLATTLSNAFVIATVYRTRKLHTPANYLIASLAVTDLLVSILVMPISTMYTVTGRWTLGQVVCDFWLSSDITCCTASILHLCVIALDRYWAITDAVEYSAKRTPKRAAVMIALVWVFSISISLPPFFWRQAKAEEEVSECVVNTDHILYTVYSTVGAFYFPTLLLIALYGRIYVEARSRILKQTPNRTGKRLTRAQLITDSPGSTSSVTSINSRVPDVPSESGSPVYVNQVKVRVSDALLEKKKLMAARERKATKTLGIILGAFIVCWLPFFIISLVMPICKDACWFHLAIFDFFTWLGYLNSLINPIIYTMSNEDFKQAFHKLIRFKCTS
Sequence of D(1A) dopamine receptor (P18901 whole entry): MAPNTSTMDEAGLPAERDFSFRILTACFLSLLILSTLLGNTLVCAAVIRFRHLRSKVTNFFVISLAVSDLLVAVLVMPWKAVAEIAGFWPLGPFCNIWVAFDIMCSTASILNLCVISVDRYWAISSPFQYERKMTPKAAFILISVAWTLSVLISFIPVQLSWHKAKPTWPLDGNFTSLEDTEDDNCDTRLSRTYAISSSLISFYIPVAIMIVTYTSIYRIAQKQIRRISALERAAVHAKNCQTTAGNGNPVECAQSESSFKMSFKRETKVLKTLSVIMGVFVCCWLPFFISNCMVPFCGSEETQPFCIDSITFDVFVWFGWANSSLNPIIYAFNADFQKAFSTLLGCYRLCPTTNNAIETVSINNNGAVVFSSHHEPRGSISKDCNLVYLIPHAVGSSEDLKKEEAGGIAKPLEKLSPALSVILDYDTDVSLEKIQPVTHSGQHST
Sequence of Histamine H1 receptor (Homo sapiens) (P35367 whole entry): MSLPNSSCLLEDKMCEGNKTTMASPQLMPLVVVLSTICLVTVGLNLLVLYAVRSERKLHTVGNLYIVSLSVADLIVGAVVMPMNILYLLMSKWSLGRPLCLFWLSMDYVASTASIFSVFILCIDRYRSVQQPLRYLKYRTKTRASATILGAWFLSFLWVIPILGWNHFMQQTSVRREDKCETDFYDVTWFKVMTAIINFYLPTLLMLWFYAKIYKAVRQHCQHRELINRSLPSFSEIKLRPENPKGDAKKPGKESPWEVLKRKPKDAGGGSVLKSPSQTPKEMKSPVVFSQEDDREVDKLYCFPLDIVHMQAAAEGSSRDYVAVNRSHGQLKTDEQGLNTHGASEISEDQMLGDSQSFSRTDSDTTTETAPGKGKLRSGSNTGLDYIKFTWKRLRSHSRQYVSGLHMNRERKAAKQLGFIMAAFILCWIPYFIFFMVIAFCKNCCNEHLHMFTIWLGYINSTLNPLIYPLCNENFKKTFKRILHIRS
Sequence of D(2) dopamine receptor (P61169 whole entry): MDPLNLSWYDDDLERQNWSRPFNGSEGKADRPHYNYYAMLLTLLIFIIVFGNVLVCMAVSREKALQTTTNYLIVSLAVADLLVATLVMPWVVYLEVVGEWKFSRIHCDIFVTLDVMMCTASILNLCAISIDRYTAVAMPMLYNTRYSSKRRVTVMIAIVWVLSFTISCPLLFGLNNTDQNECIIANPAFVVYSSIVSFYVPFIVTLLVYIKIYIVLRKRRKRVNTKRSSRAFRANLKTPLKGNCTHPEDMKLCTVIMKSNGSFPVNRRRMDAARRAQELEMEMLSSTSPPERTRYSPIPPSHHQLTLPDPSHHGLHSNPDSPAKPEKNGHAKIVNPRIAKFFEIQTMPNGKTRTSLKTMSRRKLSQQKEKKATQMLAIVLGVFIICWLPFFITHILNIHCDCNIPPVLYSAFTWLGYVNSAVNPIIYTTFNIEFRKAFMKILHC
Sequence of Muscarinic acetylcholine receptor M3 (Homo sapiens) (P20309 whole entry, looked up): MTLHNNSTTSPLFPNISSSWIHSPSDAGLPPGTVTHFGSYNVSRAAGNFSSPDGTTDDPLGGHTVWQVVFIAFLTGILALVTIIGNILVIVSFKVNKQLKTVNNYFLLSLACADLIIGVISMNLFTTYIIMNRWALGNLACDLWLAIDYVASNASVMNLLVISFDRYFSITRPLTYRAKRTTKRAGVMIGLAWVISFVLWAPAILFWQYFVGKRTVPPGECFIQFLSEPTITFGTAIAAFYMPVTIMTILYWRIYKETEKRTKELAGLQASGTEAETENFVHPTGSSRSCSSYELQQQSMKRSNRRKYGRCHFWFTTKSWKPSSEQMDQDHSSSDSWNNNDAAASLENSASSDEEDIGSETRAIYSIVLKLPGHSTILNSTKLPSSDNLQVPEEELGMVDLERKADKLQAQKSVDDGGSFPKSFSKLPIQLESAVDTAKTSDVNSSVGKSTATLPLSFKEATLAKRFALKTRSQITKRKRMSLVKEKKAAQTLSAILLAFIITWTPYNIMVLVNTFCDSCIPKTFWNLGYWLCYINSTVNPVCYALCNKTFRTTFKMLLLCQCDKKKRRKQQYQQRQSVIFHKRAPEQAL
Sequence of Histamine H2 receptor (Homo sapiens) (P25021 whole entry): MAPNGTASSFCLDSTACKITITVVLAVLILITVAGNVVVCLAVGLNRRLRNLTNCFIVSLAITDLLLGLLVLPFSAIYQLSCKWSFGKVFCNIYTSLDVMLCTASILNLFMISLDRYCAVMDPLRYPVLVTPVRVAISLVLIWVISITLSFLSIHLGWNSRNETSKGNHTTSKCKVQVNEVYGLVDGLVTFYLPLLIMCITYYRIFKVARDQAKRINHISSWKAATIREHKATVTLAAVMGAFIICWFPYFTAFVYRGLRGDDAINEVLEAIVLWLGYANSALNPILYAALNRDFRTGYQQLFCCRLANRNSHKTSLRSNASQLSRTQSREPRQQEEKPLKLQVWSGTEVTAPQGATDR
Sequence of 5-hydroxytryptamine receptor 2A (Homo sapiens) (P28223 whole entry): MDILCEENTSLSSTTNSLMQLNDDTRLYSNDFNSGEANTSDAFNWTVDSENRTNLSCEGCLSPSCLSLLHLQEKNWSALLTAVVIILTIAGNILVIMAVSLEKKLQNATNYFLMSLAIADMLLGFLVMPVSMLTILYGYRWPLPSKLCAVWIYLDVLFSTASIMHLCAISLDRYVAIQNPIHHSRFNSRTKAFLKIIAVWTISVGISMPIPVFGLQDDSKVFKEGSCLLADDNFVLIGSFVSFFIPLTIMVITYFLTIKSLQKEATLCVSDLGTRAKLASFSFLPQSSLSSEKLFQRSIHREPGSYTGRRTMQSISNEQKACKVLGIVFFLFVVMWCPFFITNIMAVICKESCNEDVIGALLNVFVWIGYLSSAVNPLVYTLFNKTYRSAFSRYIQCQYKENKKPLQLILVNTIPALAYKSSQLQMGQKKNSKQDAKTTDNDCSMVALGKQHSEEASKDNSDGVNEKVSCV

Take `CN(C)CCc1c[nH]c2ccc(C[C@H]3COC(=O)N3)cc12` [ZOLMITRIPTAN]: the p[A50] in the assay filed under Oryctolagus cuniculus [1] is 6.8; in the assay listed under Oryctolagus cuniculus [2], below 4.5; in [5], 6.8; in [6] it was below 4.5; in assay [7], below 4; in assay [8], below 4. Also, the p[A50] in [9] is below 4; in assay [10] it was below 4; in assay [11], 5.5; in [12] it was below 4.5; in assay [13] it was below 4.5; in assay [14], below 4.5. Further, the p[A50] in assay [15] was determined as 6.6; in [16], 4.1. Moreover, the dissociation constant Kd (in general, a measure of binding affinity in units of concentration) in assay [3] was determined as 1.5 nM; on D(1A) dopamine receptor, 0.3 nM; at D(2) dopamine receptor, 0.04 nM. This compound also displayed an Intrinsic activity in assay [4] of 0.77.
